Legend:
[1] = Agonist activity at PPARgamma in human MKN45 cells assessed as induction of cell aggregation incubated for 5 days by Hoechst 33342 staining based IN cell analyzer method
[2] = biological target: T1, Peroxisome proliferator-activated receptor gamma (Homo sapiens, UniProt P37231); test: Agonist activity at PPARgamma in human MKN45 cells assessed as induction of cell aggregation incubated for 5 days by Hoechst 33342 staining based IN cell analyzer method
T1 sequence (P37231 whole entry): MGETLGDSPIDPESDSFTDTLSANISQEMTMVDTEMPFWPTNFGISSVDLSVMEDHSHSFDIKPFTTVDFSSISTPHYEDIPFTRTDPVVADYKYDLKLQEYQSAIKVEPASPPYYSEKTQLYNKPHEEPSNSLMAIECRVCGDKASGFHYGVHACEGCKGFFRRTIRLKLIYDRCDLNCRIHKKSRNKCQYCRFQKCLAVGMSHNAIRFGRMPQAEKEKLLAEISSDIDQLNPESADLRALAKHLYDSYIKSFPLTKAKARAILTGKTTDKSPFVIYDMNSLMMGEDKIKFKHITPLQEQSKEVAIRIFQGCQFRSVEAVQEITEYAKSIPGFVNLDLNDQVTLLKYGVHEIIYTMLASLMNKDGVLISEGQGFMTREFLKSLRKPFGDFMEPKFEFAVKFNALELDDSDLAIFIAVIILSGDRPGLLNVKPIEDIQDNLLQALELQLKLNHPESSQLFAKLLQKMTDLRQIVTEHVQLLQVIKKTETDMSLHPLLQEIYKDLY
How it was run: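 MKN45 cells in RPMI1640 with 10% FBS at 37 °C, 5% CO2, seeded 2500 cells/well and exposed to compound 1-1000 nM (n = 3 per concentration) for 5 days. Nuclei stained with Hoechst 33342, imaged on IN Cell Analyzer, nuclear area computed. Maximum activity expressed as % of reference compound maximum; EC50 = concentration giving 50% of own maximum.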

Compound | EC50 [1] | EC50 [2]
CCCc1nc2ccccc2n1Cc1ccc2c(c1)COc1ccc(F)cc1/C2=C(\C)c1noc(=O)[nH]1 | 7 nM | 
C/C(=C1/c2ccc(Cn3c(C4CC4)nc4c(Cl)ccnc43)cc2COc2cc(F)ccc21)c1noc(=O)[nH]1 | 32 nM | 
C/C(=C1/c2ccc(Cc3c(C4CC4)nc4ccccn34)cc2COc2cc(F)ccc21)c1noc(=O)[nH]1 | 5.3 nM | 
COCc1nc2cc(Cl)ccn2c1Cc1ccc2c(c1)COc1cc(F)ccc1/C2=C(\C)c1noc(=O)[nH]1 |  | 1 nM
C/C(=C1/c2ccc(Cn3c(C4CC4)nc4c(Cl)nccc43)cc2COc2cc(F)ccc21)c1noc(=O)[nH]1 | 22 nM | 
C/C(=C1/c2ccc(Cc3c(C4CC4)nc4c5c(ccn34)OCC5)cc2COc2cc(F)ccc21)c1noc(=O)[nH]1 | 19 nM | 

The remaining molecules from weak to strong by EC50 [1], led by results:

EC50 [1] | EC50 [2] | Compound
3.8 nM |  | CCCc1nc2ccccc2n1Cc1ccc2c(c1)COc1c(F)cccc1/C2=C(\C)c1noc(=O)[nH]1
3.3 nM |  | CCCc1nc2c(C)cccc2n1Cc1ccc2c(c1)COc1ccccc1/C2=C(\C)c1noc(=O)[nH]1
3 nM |  | C/C(=C1/c2ccc(Cn3c(C4CC4)nc4cscc43)cc2COc2cc(F)ccc21)c1noc(=O)[nH]1
2.5 nM |  | C/C(=C1/c2ccc(Cc3c(C4CC4)nc4c(Cl)cccn34)cc2COc2cc(F)ccc21)c1noc(=O)[nH]1
2 nM |  | C/C(=C1/c2ccc(Cc3c(C4CC4)nc4ccc(Cl)cn34)cc2COc2cc(F)ccc21)c1noc(=O)[nH]1
1.7 nM |  | C/C(=C1/c2ccc(Cc3c(C4CC4)nc4cc(F)ccn34)cc2COc2cc(F)ccc21)c1noc(=O)[nH]1
1.4 nM |  | C/C(=C1/c2ccc(Cc3c(C4CC4)nc4cc(Cl)ccn34)cc2COc2cc(F)ccc21)c1noc(=O)[nH]1
1 nM |  | CCCc1nc2ccccc2n1Cc1ccc2c(c1)COc1cc(F)ccc1/C2=C(\C)c1noc(=O)[nH]1
